Laboratory results taken from ChEMBL document CHEMBL1125181, “Naphthosultam derivatives: a new class of potent and selective 5-HT2 antagonists” (J Med Chem, 1991).

What was measured:
[1] = biological target: Serotonin 2 (5-HT2) receptor (Rattus norvegicus, UniProt P30994+P08909+P14842); test: The concentration required to inhibit [3H]ketanserin binding to 5-hydroxytryptamine 2 receptor in rat brain membranes (in vitro); assay type: cell membranes
Procedure, shortened: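 Male Sprague-Dawley rat cortical membranes (0.15 mg/mL protein) in Tris-HCl pH 7.6 with BSA 2 mg/mL. Incubated 15 min at 37 °C with compound and [3H]ketanserin (final 0.4 nM). Nonspecific binding from 10⁻⁶ M methysergide. Filtration and scintillation counting. IC50 by nonlinear regression; mean of at least 2 runs, 6 concentrations in triplicate.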

[2] = biological target: T1, Adrenergic receptor alpha-1 (Rattus norvegicus, UniProt P15823+P23944+P43140); test: The concentration required to inhibit 3[H]prazosin binding to Alpha-1 adrenergic receptor in rat brain membranes was measured (in vitro); assay type: cell membranes
T1 sequence (P15823 whole entry): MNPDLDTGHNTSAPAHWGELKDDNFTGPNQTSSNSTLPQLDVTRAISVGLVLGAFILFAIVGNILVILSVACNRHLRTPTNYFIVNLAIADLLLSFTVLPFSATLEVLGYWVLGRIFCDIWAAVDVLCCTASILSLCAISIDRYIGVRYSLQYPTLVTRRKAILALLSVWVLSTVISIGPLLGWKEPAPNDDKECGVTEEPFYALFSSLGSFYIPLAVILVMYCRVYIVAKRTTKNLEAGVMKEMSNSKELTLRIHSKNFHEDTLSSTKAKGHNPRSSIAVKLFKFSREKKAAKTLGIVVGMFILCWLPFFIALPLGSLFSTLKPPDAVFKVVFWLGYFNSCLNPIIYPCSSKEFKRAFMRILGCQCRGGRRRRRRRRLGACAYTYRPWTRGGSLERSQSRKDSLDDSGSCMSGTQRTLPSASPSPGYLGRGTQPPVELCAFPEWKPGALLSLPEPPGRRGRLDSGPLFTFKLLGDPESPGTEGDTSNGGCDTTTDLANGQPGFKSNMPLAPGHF
T1 sequence (P23944 whole entry): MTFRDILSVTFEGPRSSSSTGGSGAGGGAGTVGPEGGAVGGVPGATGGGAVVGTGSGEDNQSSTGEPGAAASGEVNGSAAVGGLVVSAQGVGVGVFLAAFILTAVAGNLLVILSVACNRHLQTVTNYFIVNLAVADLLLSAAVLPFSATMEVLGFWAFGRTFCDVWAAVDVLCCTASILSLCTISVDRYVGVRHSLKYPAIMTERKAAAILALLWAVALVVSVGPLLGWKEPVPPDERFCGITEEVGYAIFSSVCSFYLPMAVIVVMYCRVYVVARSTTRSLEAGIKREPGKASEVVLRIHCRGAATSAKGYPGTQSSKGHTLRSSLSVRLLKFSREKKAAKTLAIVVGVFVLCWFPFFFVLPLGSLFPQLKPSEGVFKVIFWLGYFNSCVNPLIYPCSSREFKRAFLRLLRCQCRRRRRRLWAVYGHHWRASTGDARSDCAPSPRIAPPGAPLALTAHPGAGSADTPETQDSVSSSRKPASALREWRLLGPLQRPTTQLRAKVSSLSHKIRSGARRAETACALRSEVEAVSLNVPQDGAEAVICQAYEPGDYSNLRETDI
T1 sequence (P43140 whole entry): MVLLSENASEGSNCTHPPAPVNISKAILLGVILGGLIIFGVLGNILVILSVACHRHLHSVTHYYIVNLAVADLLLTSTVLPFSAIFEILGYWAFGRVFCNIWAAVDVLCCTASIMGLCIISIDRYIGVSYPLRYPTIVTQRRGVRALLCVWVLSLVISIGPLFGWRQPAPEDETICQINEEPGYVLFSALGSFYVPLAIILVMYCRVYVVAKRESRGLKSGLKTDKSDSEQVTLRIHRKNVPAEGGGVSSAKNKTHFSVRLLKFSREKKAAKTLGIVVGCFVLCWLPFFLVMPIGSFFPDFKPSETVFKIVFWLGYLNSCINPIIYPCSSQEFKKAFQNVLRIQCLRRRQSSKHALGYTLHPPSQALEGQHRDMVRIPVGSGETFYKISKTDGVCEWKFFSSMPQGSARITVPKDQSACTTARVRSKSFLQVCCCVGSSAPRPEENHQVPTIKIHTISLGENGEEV
Procedure, shortened: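 Male Sprague-Dawley rat cerebrocortical membranes (0.15 mg/mL protein) in Tris-HCl pH 7.6 with BSA 2 mg/mL. Incubated 40 min at 25 °C with compound and [3H]prazosin (final 0.065 nM). Nonspecific binding from 10⁻⁶ M phentolamine. Filtration and scintillation counting. IC50 values are the mean of at least 2 runs, each with 6 concentrations in triplicate.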

D(2) dopamine receptor [3] = biological target: T2, D(2) dopamine receptor (Rattus norvegicus, UniProt P61169); test: The concentration required to inhibit [3H]spiperone binding to dopamine receptor D2 in rat brain membranes (in vitro); assay type: cell membranes
T2 sequence (P61169 whole entry): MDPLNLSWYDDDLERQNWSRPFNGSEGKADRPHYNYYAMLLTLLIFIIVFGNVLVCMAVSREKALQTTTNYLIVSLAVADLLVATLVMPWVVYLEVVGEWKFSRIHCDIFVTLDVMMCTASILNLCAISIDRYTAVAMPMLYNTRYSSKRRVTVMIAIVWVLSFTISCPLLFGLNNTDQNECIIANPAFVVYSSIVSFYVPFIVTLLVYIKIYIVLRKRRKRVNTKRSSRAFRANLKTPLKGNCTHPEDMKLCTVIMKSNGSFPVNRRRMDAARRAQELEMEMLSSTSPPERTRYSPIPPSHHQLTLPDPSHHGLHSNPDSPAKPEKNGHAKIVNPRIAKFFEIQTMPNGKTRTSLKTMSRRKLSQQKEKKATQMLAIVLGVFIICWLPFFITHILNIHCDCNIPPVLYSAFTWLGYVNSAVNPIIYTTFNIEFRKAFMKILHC
Procedure, shortened: (§1)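 Rat striatal membranes (0.05 mg/mL protein) in Tris-HCl with BSA 2 mg/mL, NaCl, cinanserin 10⁻⁶ M and compound. [3H]spiperone (final 0.05 nM) added after 5 min, incubation continued 40 min. Nonspecific binding from 10⁻⁶ M sulpiride. Filtration and scintillation counting.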

Rattus norvegicus [4] = test: The concentration required to induce head twich for 16 hours in rats when given sc (in vivo); assay type: functional
Procedure, shortened: (§2)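 Rats, 6 per dose, dosed sc or po, then given mescaline 20 mg/kg iv 1 h later (6 or 16 h later for duration of action). Head twitches counted for 15 min from injection. Fewer than 3 twitches counted as antagonism.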

Mus musculus [5] = test: The concentration required to induce head twich in mice when given sc (in vivo); assay type: functional
Procedure, shortened: (§3)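 Mice, 6 per dose, dosed sc 60 min or po 90 min before mescaline 50 mg/kg ip. Observed for 2 min starting 15 min after mescaline; head twitches scored as all-or-none.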

Rattus norvegicus [6] = test: The concentration required to induce head twich for 1 hours in rats when given po (in vivo); assay type: functional; procedure, shortened: as §2
Rattus norvegicus [7] = test: The concentration required to induce head twich for 6 hours in rats when given sc (in vivo); assay type: functional; procedure, shortened: as §2
Mus musculus [8] = test: The concentration required to induce head twich in mice when given po (in vivo); assay type: functional; procedure, shortened: as §3
Rattus norvegicus [9] = test: The concentration required to induce head twich for 16 hours in rats when given po (in vivo); assay type: functional; procedure, shortened: as §2
Rattus norvegicus [10] = test: The concentration required to induce head twich for 1 hours in rats when given sc (in vivo); assay type: functional; procedure, shortened: as §2
Rattus norvegicus [11] = test: The concentration required to induce head twich for 6 hours in rats when given po (in vivo); assay type: functional; procedure, shortened: as §2
Histamine H1 receptor = Histamine H1 receptor (Cavia porcellus, UniProt P31389); test: Binding constant against histamine H1 receptor […]
Chain of Histamine H1 receptor (P31389 whole entry): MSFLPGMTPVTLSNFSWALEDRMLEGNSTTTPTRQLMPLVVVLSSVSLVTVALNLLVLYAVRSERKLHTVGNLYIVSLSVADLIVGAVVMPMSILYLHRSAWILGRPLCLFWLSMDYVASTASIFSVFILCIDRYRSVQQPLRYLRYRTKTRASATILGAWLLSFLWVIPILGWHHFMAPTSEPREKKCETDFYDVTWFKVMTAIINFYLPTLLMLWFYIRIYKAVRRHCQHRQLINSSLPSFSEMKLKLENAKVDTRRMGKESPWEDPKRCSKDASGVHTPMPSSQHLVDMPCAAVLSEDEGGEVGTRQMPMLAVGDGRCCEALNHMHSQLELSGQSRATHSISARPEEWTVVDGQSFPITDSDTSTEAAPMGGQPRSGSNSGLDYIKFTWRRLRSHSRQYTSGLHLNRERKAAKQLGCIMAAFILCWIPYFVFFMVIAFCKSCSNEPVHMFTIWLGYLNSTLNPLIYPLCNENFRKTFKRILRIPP
Procedure, shortened: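 Male guinea pig cerebellar membranes (0.35 mg/mL protein) in 50 mM sodium phosphate pH 7.5. Incubated 30 min at 25 °C with compound and [3H]mepyramine (final 0.7 nM). Nonspecific binding from 10⁻⁶ M promethazine. Filtration through glass-fibre filters and liquid scintillation counting.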

[12] = biological target: T3, 5-hydroxytryptamine receptor 1A (Rattus norvegicus, UniProt P19327); test: Binding constant against 5-hydroxytryptamine 1A receptor (in vivo); conditions: in the assay text read “(in vitro)” for “(in vivo)”
T3 sequence (P19327 whole entry): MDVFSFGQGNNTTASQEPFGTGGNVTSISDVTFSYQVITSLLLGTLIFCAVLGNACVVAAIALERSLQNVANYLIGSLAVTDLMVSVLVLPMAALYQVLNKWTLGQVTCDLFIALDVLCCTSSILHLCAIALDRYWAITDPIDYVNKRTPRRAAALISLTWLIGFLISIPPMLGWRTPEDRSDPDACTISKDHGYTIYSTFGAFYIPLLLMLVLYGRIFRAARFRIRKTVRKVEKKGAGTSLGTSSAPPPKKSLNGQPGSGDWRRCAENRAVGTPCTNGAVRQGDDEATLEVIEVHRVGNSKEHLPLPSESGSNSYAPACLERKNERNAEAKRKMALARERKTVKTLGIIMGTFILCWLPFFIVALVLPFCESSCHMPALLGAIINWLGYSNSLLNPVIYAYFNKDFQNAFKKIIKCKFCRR
Procedure, shortened: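 Rat hippocampal membranes (1 mg/mL protein, Tris-HCl) preincubated 5 min at 37 °C with compound, then [3H]-8-OH-DPAT (final 1 nM) added for a further 10 min. Nonspecific binding from 10⁻⁵ M serotonin. Filtration through glass-fibre filters, two ice-cold buffer washes, scintillation counting of bound radioactivity.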

D(2) dopamine receptor [13] = biological target: T2, D(2) dopamine receptor; test: Binding constant against dopamine receptor D2 […]; procedure, shortened: as §1

Row | IC50 [1] | IC50 [2] | SMILES | IC50 (D(2) dopamine receptor [3]) | ED50 (Rattus norvegicus [4]) | ED50 (Mus musculus [5]) | ED50 (Rattus norvegicus [6]) | ED50 (Rattus norvegicus [7]) | ED50 (Mus musculus [8]) | ED50 (Rattus norvegicus [9]) | ED50 (Rattus norvegicus [10]) | ED50 (Rattus norvegicus [11]) | Ki (Histamine H1 receptor) | Ki [12] | Ki (D(2) dopamine receptor [13])
1 | 3.7 nM | 11 nM | O=S1(=O)c2cccc3cccc(c23)N1CCCCN1CCN(c2ccc(F)cc2)CC1 | 300 nM | – | – | – | – | – | – | – | – | – | – | –
2 | – | – | O=S1(=O)c2cccc3cccc(c23)N1CCCN1CCN(c2ccc(F)cc2)CC1 [FANANSERIN] | > 1000 nM | 5.91 mg/kg | 0.16 mg/kg | 0.99 mg/kg | 0.45 mg/kg | 0.43 mg/kg | 14.2 mg/kg | 0.65 mg/kg | 2.38 mg/kg | 25 nM | 70 nM | > 1000 nM
